# BB579 growth dn: chemicals that inhibit yeast BB579 growth in restrictive medium (lifespan-shortening candidates); S. cerevisiae BB579 growth, OD615, 48 h; inhibition, % at 10 µM; 140,000 tested, 0.51% active; AID 804;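 active means inhibition above a set limit, 3 SD over the mean compound inhibition, cut at about 44% in these data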
#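 Detection: OD615 turbidity measurement; Material: Saccharomyces cerevisiae DeaD strain BB579, replicative lifespan model yeast; Timing: 48 h exposure, 30 °C; Doses: single 10 µM dose; Medium: CSMM-D restrictive synthetic medium containing dextrose (glucose); Controls: amphotericin B at 10 µg/mL as positive control.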
# RAM network inh: inhibitors of the yeast RAM network; S. cerevisiae dse1pr::URA3 reporter, 5-FOA growth OD615, 2 d; analog-sensitive cbk1-as2 kinase mutant strain; 190,000 tested, 1.8% active; inhibition, % at 50 µM;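 active means inhibition above a set limit, 3 SD over mean compound inhibition, cut at about 8.4% in these data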;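 further: 0% = DMSO-only wells with no growth and 100% = 10 µM 1-NA-PP1 full growth; inhibition rescues growth on 5-FOA so higher OD means more RAM inhibition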
# WT yeast gro inh: growth inhibition of WT yeast, mitochondrial fusion screen | mitochondrial fusion phenotypic screen, WT strain | inhibition, % at 10 µM | 190,000 tested, 2.1% active; in the data active means inhibition above about 58%; tested in S. cerevisiae
# Yeast lifespan up: yeast lifespan extension; S. cerevisiae growth with nicotinamide, OD615; deaD strain in restrictive glucose medium; inhibition of the nicotinamide effect, % at 10 µM; 130,000 tested, 0.68% active; AID 775;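 active means inhibition above a set limit, placed 3 SD over the median of all compounds, cut at about 26% in these data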;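 further: 0% = nicotinamide-treated wells and 100% = cells grown without nicotinamide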
#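 assay system = DeaD-strain S. cerevisiae | buffer or medium = restrictive glucose medium | reagent = 1.5 mM nicotinamide | compound = 10 µM single point, 0.25% DMSO | incubation = 48 h compound exposure at 30 °C, humidified | signal = OD615 measurement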
# Starred values were filed as active, the others as inactive; . = no result shown. In the library only some 4.3% were active in any assay of this set; here they are far more common.
SMILES,BB579 growth dn,RAM network inh,WT yeast gro inh,Yeast lifespan up
CCS(=O)(=O)n1nc(-c2ccccc2)nc1NCc1ccco1,-51,0,9,-15
CC(C)C(=O)Nc1ccc(C(=O)NNC(=O)CCCOc2ccc(Cl)cc2Cl)cc1,-49,5,79*,-15
COC(=O)CSCC(=O)Nc1nnc(-c2ccccc2C)s1,.,5,-5,.
CCOC(=O)c1cc([N+](=O)[O-])sc1N,.,2,8,.
COc1cccc(/C=C/C(=O)OCC(=O)Nc2ccc(Cl)c(S(=O)(=O)N(C)C)c2)c1,.,8.5*,24,.
CCN1/C(=C/c2ccc3cccc(C)c3[n+]2CC)Sc2ccccc21,96*,1,62*,-13
S=C(Nc1ccccc1Cl)N(Cc1ccccc1)Cc1ccccn1,.,1,64*,.
CC1CCCN(C(=O)CSc2nnc(-c3ccncc3)n2C)C1 (centres undefined),.,1,-13,.
CCOC(=O)CCCNC(=O)COc1ccccc1C#N,-11,2,1,66*
C/C(=N\NC(=O)c1ccc(NS(=O)(=O)c2cccs2)cc1)c1ccc2c(c1)OCO2,.,1,-1,.
Cc1ccc(C)c(N2CCN(C(=O)C3CCCCN3S(=O)(=O)c3ccc(F)cc3)CC2)c1 (centres undefined),-27,2,64*,-10
Cc1cc(-c2nnc(CCC(=O)N(CC3CCC3)CC3CCCO3)o2)no1 (centres undefined),.,-1,-13,.
Cc1ccc(NCc2nnc(SCC(=O)N3c4ccccc4Sc4ccccc43)o2)c(C)c1,-33,6,17,3
Cc1cccc(Nc2c([N+](=O)[O-])cc(C(=O)N3CC(=O)Nc4ccccc43)cc2[N+](=O)[O-])c1,.,9.5*,-17,.
COc1cc2c(=O)n(-c3ccc(C)cc3)c(=O)n(CC(=O)c3ccc4c(c3)OCO4)c2cc1OC,-53,9.1*,-78,-1
CC1CCc2nc(NC(=O)CN3CCN(c4ccc(F)cc4)CC3)sc2C1 (centres undefined),-65,0,67*,-5
CC/C(=N\NC(=O)c1ccc(-c2ccccc2)cc1)C12CC3CC(CC(C3)C1)C2,-2,0,-1,-16
CCc1ccc(C(=O)COC(=O)C(CCSC)NC(=O)c2ccccc2)cc1 (centres undefined),-11,5,13,3
CCOc1ccccc1N1CCN(C(=S)NCc2ccc(Cl)cc2)CC1,.,6,78*,.
CCCCCCCOC(=O)c1nc(Cl)c(Cl)c(N)c1Cl,-49,4,85*,-6
CNC(=S)N/N=C/C1=CCC2CC1C2(C)C (centres undefined),-47,1,18,-1
Cc1ccc(NC(=O)c2sc3nc[nH]c(=O)c3c2C)c(C)c1,-16,3,-12,-20
CCN(CC)c1ccc(C=C2C(=O)OC3(CCCCC3)OC2=O)cc1,.,1,-3,.
Cc1ccc(C(=O)CN2C(=O)C(=O)N(Cc3ccccc3)C2=O)cc1,.,8,-10,.
O=c1c2cc(Br)ccc2nc(-c2ccc([N+](=O)[O-])cc2)n1O,.,-1,26,.
SMILES,BB579 growth dn,RAM network inh,WT yeast gro inh,Yeast lifespan up
Clc1ccc(OCc2nnc(-c3ccccc3Br)o2)cc1,-87,6,36,-10
Cc1ccc(C)c(Nc2nc3c(S(=O)(=O)c4ccccc4)nnn3c3ccccc23)c1,-38,8.4*,7,2
Cc1cccc(OCC(=O)N/N=C\c2cn(C)c3ccccc23)c1,.,2,12,.
CCOc1cc(S(=O)(=O)Nc2ccccc2CC)ccc1Cl,-52,5,69*,13
O=C(CN(c1cccc([N+](=O)[O-])c1)S(=O)(=O)c1ccccc1)N(Cc1ccccc1)Cc1ccccc1,-14,8.6*,13,-6
Clc1cccc(N/N=C/c2ccc(N3CCOCC3)s2)c1,24,2,49,-10
CCN(CC(=O)Nc1ccc(NC(C)=O)cc1)c1ccc(C(F)(F)F)cn1,-35,2,-12,4
COc1ccccc1NC(=O)CCCc1nc(-c2ccc(OC)c(OC)c2)no1,.,2,32,.
COC(=O)n1c(=S)oc2cc(Cl)ccc21,-35,-1,15,-20
C=C(C)c1cccc(C(C)(C)NC(=O)Nc2ccc(Cl)cn2)c1,-35,11*,74*,-2
COCCN(C(=S)Nc1ccc(C)c(C)c1)C(C)c1ccco1 (centres undefined),.,2,60*,.
Cc1ccccc1NC(=S)NCc1ccc2[nH]c3c(c2c1)CCCC3,20,4,79*,-3
CC1=C(C)/C(=N\OS(=O)(=O)c2ccc(C)cc2)C=CC1=O,99*,0,85,-10
Cc1cc(C)c(NC(=O)C2CCN(c3cnccn3)CC2)c(C)c1,-12,0,-16,.
COc1ccc(Oc2nc(SC)nc3ccccc23)cc1,-13,11*,0,-12
CCOC(=O)c1ccc2c(c1)C1C=CCC1C(C(=O)O)N2 (centres undefined),-34,9.7*,22,-9
CC(C)c1nc(SCC(=O)Nc2nc3c(s2)CCCC3)c2ccccc2n1,-31,-1,62*,-20
Cc1[nH]n(C(N)=S)c(=O)c1N=Nc1ccc(S(=O)(=O)N2CCCCCC2)cc1,-20,2,68*,-8
CCOc1ccc(C(=O)Nc2ccc3c(c2)OCCO3)cc1OC,-61,8.5*,-4,-10
CC(C)Cc1ccc(C(C)C(=O)OCC(=O)c2c[nH]c3ccccc23)cc1 (centres undefined),-27,10*,69*,-5
Cn1ccnc1Sc1ccc(/C=N/NC(=O)c2ccccc2O)cc1[N+](=O)[O-],-33,2,-8,2
CSc1nc2ccc(NS(=O)(=O)c3c(Cl)cccc3Cl)cc2s1,-35,5,67*,-4
Cc1ccc(NS(=O)(=O)c2cc(C(=O)NCCSc3ccc(C)cc3)ccc2C)cc1,-6,6,-4,-23
COc1ccc(N(CC(=O)N/N=C/c2ccc3c(c2)OCO3)S(=O)(=O)c2ccccc2)cc1,.,9.2*,-3,.
O=[N+]([O-])c1cc(S(=O)(=O)N2CCCC2)ccc1O,-20,0,-9,3
SMILES,BB579 growth dn,RAM network inh,WT yeast gro inh,Yeast lifespan up
Cc1cc(C2=NNC(=NC3CC3)SC2)c(C)n1-c1c(C)n(C)n(-c2ccccc2)c1=O,-10,1,-9,2
CCN1C(=O)/C(=C\c2ccco2)C(C(=O)OC)=C1C,-25,0,7,-31
COc1ccc(C(CC(=O)c2ccccc2)S(=O)(=O)c2ccc(C)cc2)cc1 (centres undefined),-20,9.8*,3,-15
COCCn1nnnc1C(C(C)C)N1CCCC(C)C1 (centres undefined),.,1,-17,.
C/C(=N\NC(=O)C1CC1)c1cccs1,-51,3,-2,27*
Cc1ccc(S(=O)(=O)N2CCC(C(=O)N/N=C/c3ccncc3)CC2)cc1,.,0,-11,.
c1cncc(-c2nc(NCC3COc4ccccc4O3)c3ccccc3n2)c1 (centres undefined),-49,1,67*,-16
Cc1ccc(N2C(=O)CCC2(C(N)=O)c2ccccc2)cc1 (centres undefined),.,0,4,.
CCOc1ccc(-c2n[nH]c(C)c2-c2ccccc2OC)c(O)c1,-1,3,11,-4

# From PubChem BioAssay
